SMILES strings stand for the structures.

The values below come from paper PMC11621838 (Proceedings of the National Academy of Sciences of the …, 2024).

Test [1] concerns the target T1, TAS2R5 (Homo sapiens, UniProt Q9NYW4).
T1 sequence (Q9NYW4 1-299): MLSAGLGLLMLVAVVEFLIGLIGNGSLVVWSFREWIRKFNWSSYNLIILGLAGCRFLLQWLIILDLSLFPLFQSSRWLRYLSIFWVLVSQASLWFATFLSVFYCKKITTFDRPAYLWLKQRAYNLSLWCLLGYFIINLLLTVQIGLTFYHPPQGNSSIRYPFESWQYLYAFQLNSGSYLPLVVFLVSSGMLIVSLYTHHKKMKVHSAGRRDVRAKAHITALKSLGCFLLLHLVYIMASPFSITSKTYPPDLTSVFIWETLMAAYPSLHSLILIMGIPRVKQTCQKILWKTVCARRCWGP
Type of test: cell-based.

Test [2] deals with T1, TAS2R5. In words: FLOWER microtoroid optical resonator receptor-ligand affinity measurement. It counts as binding. A digest of the protocol:
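Microtoroid coated with DOPC vesicles (0.5 mg/mL, 1.5 h, 3–4 °C). HEK-293-expressed TAS2R5 was extracted with CellLyticM (1:3) and spun 12,500 rcf, 60 min, 4 °C. The supernatant, diluted 1:6 in DPBS pH 7.4, was incubated with the toroid for 1.5 h. Graded agonist concentrations were perfused with 5-min buffer rinses. Peak wavelength shift per concentration was fit to a Hill binding equation (Bmax, nonspecific, background terms) for KD.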

As a reminder, the EC50 is the midpoint of the concentration-response curve. Read a high EC50 as a need for much substance. A word on the Kd: it is the free concentration of one partner at which half of the binding sites on the other are occupied at equilibrium, for simple one-to-one binding. Lower therefore signals tighter binding. For the molecule `c1cnc2c(c1)ccc1cccnc12` [T5-1, 1,10-phenanthroline], a half-maximal effect at TAS2R5 [1] (EC50, D9 cells, Fluo-4, [Ca2+]i, mean ± SE of 7 to 10 experiments) (EC50) was put at 23.1 ± 3.99 µM. Moreover, the “EC50, fold lower than that of T5-14” value on TAS2R5 [1] ([Ca2+]i in D9 cells) is 3 fold. Besides, the “potency class of the agonist” value on TAS2R5 [1] (cellular assays) is “moderate-potency”. Besides, the “S.T. (log-transformed signal transduction coefficient)” value at TAS2R5 [1] (log(EMax/EC50), EC50 in Molar) stood at 6.5. For the same molecule, the affinity on TAS2R5 [2], expressed as Kd, was 13 ± 3.5 µM.
